The source made the active and inactive calls. The calls are words filed in the database; no cut-off is given here.
Legend:
HT-29 [1] = test: Growth inhibition of human HT29 cells after 72 hrs by SRB assay; type: functional, cell-based; conditions: HT-29, 72 h
How it was run: (§1)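 HCT-116 and HT-29 human colorectal lines (ATCC) grown in RPMI-1640 with 10% FBS, 2 mmol/L glutamine, penicillin/streptomycin, at 37 °C in 5% CO2. Seeded at 6000 cells/well, attached overnight, then treated in triplicate with graded concentrations for 72 h. Cells fixed in 10% TCA, stained with SRB, and A515 read. IC50 obtained by the Logit method; mean of three independent tests.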

HCT-116 [2] = test: Growth inhibition of human HCT116 cells at 10 uM after 72 hrs by SRB assay; type: functional; conditions: for inhibition at 10 µM: HCT-116, 72 h
How it was run: (§2)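 SRB growth assay on HCT-116 or HT-29 cells (RPMI-1640, 10% FBS, 37 °C, 5% CO2). Seeded at 6000 cells/well, attached overnight, exposed in triplicate at 10 μM for 72 h. Cells TCA-fixed, SRB-stained, A515 read. Percent inhibition = [1 − A515 treated/A515 control] × 100; mean of three determinations.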

HCT-116 [3] = test: Growth inhibition of human HCT116 cells after 72 hrs by SRB assay; type: functional, cell-based; conditions: HCT-116, 72 h; how it was run: as §1
HT-29 [4] = test: Growth inhibition of human HT29 cells at 10 uM after 72 hrs by SRB assay; type: functional; conditions: for inhibition at 10 µM: HT-29, 72 h; how it was run: as §2
Rattus norvegicus = test: Volume of distribution in Sprague-Dawley rat at 2 mg/kg, iv; type: ADME, organism-based; design: dose 2 mg/kg, route intravenous; conditions: in vivo
How it was run: (§3)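 Sprague–Dawley rats acclimatized one week, then given one iv dose of 2 mg/kg in PEG400:cremophor (100:15, v/v). Orbital-sinus blood drawn under light ether at 0, 5, 15, 30 min and 1, 2, 4, 6, 8 h; plasma stored at −70 °C.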

Mus musculus [5] = test: Increase in body weight in KM mouse at 100 mg/kg, ip; type: functional; conditions: route intraperitoneal
Mus musculus [6] = test: Tumor weight in KM mouse at 200 mg/kg, ip after 7 days; type: functional; conditions: route intraperitoneal
How it was run: (§4)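 Sarcoma 180 cells implanted in the axilla of female KM mice (6–8 weeks) on Day 0, randomized on Day 1 (control 20/group, treated 10/group). Treated mice got 200 mg/kg ip once daily for 7 days, suspended in 0.5% CMC. Mice killed 24 h after the last dose; body and tumor weights taken. Inhibition = (control − treated mean tumor weight)/control mean tumor weight × 100%.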

[7] = Mean resident time in Sprague-Dawley rat at 2 mg/kg, iv; type: ADME, organism-based; design: dose 2 mg/kg, route intravenous; conditions: in vivo; how it was run: as §3
[8] = Cmax in Sprague-Dawley rat at 10 mg/kg, po after 15 mins; type: ADME, organism-based; design: dose 10 mg/kg, route oral; conditions: in vivo
How it was run: (§5)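 Sprague–Dawley rats given one oral gavage dose of 10 mg/kg suspended in 0.5% CMC-Na. Orbital-sinus blood drawn at 0, 5, 15, 30 min and 1, 2, 4, 6, 8 h; plasma frozen at −70 °C, extracted with EtOAc, and quantified by LC–MS/MS. Cmax and Tpeak read directly from the data; t1/2 = 0.693/k; mean ± SD.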

Sarcoma-180 = test: Antitumor activity in sarcoma180 cells implanted in KM mouse at 200 mg/kg, ip after 7 days; type: functional; conditions: route intraperitoneal; how it was run: as §4
[9] = Elimination half life in Sprague-Dawley rat at 10 mg/kg, po; type: ADME, organism-based; design: dose 10 mg/kg, route oral; conditions: in vivo; how it was run: as §5
[10] = Elimination half life in Sprague-Dawley rat at 2 mg/kg, iv; type: ADME, organism-based; design: dose 2 mg/kg, route intravenous; conditions: in vivo; how it was run: as §3
[11] = Clearance in Sprague-Dawley rat at 2 mg/kg, iv; type: ADME, organism-based; design: dose 2 mg/kg, route intravenous; conditions: in vivo; how it was run: as §3
[12] = Mean resident time in Sprague-Dawley rat at 10 mg/kg, po; type: ADME, organism-based; design: dose 10 mg/kg, route oral; conditions: in vivo; how it was run: as §5
Mus musculus [13] = test: Increase in body weight in KM mouse at 200 mg/kg, ip after 7 days; type: functional; conditions: route intraperitoneal; how it was run: as §4
Mus musculus [14] = test: Tumor weight in KM mouse at 100 mg/kg, ip; type: functional; conditions: route intraperitoneal
[15] = Oral bioavailability in Sprague-Dawley rat at 10 mg/kg; type: ADME, organism-based; conditions: in vivo
How it was run: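 Rats received 10 mg/kg oral (0.5% CMC-Na) or 2 mg/kg iv (PEG400:cremophor 100:15). Serial plasma samples, 0–8 h, quantified by LC–MS/MS after EtOAc extraction. F = (AUCoral × Dose_iv)/(AUC_iv × Dose_oral) × 100%.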

SMILES	inhibition at 10 µM (HCT-116 [2])	inhibition at 10 µM (HT-29 [4])	further results
NC(=O)c1ccc(Nc2nc(Nc3ccccc3)nc(N3CCOCC3)n2)cc1	85.8%	87.8%	IC50 (HT-29 [1]): 8.1 µM; IC50 (HCT-116 [3]): 9.6 µM
COc1ccc(Nc2nc(Nc3ccc(F)cc3)nc(N3CCOCC3)n2)cc1	–	82.3%	Activity (HCT-116 [2]): inactive
c1ccc(CNc2nc(N3CCOCC3)nc(N3CCOCC3)n2)cc1	–	5.2%	Activity (HCT-116 [2]): inactive
COc1ccc(Nc2nc(NCCO)nc(Nc3ccccc3)n2)cc1	–	13.7%	Activity (HCT-116 [2]): inactive
COc1ccc(Nc2nc(NCc3ccccc3)nc(N3CCOCC3)n2)cc1	20.1%	88.4%	–
OCCNc1nc(Nc2ccccc2)nc(Nc2ccccc2)n1	–	33.9%	Activity (HCT-116 [2]): inactive
c1ccc(CNc2nc(Nc3ccccc3)nc(N3CCOCC3)n2)cc1	48.7%	90.5%	–
c1ccc(Nc2nc(Nc3ccccc3)nc(N3CCOCC3)n2)cc1	81.3%	85%	IC50 (HT-29 [1]): 31 µM; IC50 (HCT-116 [3]): 4.7 µM
COc1ccc(Nc2nc(Nc3ccc(SC)cc3)nc(N3CCOCC3)n2)cc1OC	79.2%	81.4%	–
FC(F)(F)Oc1ccc(Nc2nc(Nc3ccccc3)nc(N3CCOCC3)n2)cc1	63.4%	87.3%	–
COc1ccc(Nc2nc(Nc3ccccc3)nc(N3CCOCC3)n2)cc1OC	84.7%	76.4%	IC50 (HCT-116 [3]): 0.92 µM
COc1ccccc1Nc1nc(Nc2ccccc2)nc(N2CCOCC2)n1	78.3%	89.3%	–
COc1ccc(Nc2nc(Nc3ccccc3)nc(N3CCOCC3)n2)cc1	81.4%	100%	Vdss (Rattus norvegicus): 2.11 L/kg; IC50 (HT-29 [1]): 30 µM; Activity (Mus musculus [5]): 29.3 g; Activity (Mus musculus [6]): 0.89 g; MRT [7]: 1.06 h; Cmax [8]: 1290 ng/mL; Activity (Sarcoma-180): 40.7%; half-life [9]: 1.16 h; half-life [10]: 1.09 h; clearance [11]: 22.7 mL/min/kg; MRT [12]: 1.88 h; Activity (Mus musculus [13]): 27.3 g; Activity (Mus musculus [14]): 1.65 g; IC50 (HCT-116 [3]): 0.76 µM; bioavailability [15]: 30.9%
NS(=O)(=O)c1ccc(Nc2nc(N3CCOCC3)nc(N3CCOCC3)n2)cc1	–	–	Activity (HCT-116 [2]): inactive; Activity (HT-29 [4]): inactive
OCCN1CCN(c2nc(Nc3ccccc3)nc(Nc3ccccc3)n2)CC1	22%	76.1%	–
COc1cccc(Nc2nc(Nc3ccccc3)nc(N3CCOCC3)n2)c1	82.6%	87.4%	IC50 (HT-29 [1]): 39 µM
COc1ccc(Nc2nc(Nc3ccc(S(N)(=O)=O)cc3)nc(N3CCOCC3)n2)cc1	69%	83.2%	–
c1ccc(CNc2nc(NCc3ccccc3)nc(N3CCOCC3)n2)cc1	–	50%	Activity (HCT-116 [2]): inactive
NS(=O)(=O)c1ccc(Nc2nc(Nc3ccccc3)nc(N3CCOCC3)n2)cc1	96.2%	80.4%	IC50 (HCT-116 [3]): 2 µM

SMILES	inhibition at 10 µM (HCT-116 [2])	inhibition at 10 µM (HT-29 [4])	further results
COc1ccc(Nc2nc(Nc3ccccc3)nc(N3CCN(CCO)CC3)n2)cc1	19%	77.3%	–
CCOc1ccc(Nc2nc(Nc3ccccc3)nc(N3CCOCC3)n2)cc1	64.1%	87.5%	–
Fc1ccc(Nc2nc(N3CCOCC3)nc(N3CCOCC3)n2)cc1	–	80.2%	Activity (HCT-116 [2]): inactive
CSc1ccc(Nc2nc(Nc3ccc(C)cc3)nc(N3CCOCC3)n2)cc1	71.1%	54.1%	IC50 (HCT-116 [3]): 120 µM
COc1ccc(Nc2nc(Nc3ccc(OC)cc3)nc(N3CCOCC3)n2)cc1	53.3%	80.6%	IC50 (HT-29 [1]): 100 µM
C1CN(c2nc(N3CCOCC3)nc(N3CCOCC3)n2)CCO1	–	–	Activity (HCT-116 [2]): inactive; Activity (HT-29 [4]): inactive
Fc1ccc(Nc2nc(Nc3ccc(OC(F)(F)F)cc3)nc(N3CCOCC3)n2)cc1	62%	85.5%	–
NS(=O)(=O)c1ccc(Nc2nc(NCc3ccccc3)nc(N3CCOCC3)n2)cc1	–	68.6%	Activity (HCT-116 [2]): inactive
COc1ccc(Nc2nc(Nc3ccc(OC)cc3)nc(N3CCN(CCO)CC3)n2)cc1	–	49.3%	Activity (HCT-116 [2]): inactive
c1ccc(Nc2nc(NCCN3CCOCC3)nc(Nc3ccccc3)n2)cc1	30.1%	23.4%	–
Fc1ccc(Nc2nc(Nc3ccccc3)nc(N3CCOCC3)n2)cc1	60.1%	90%	–
COc1ccc(Nc2nc(NCCN3CCOCC3)nc(Nc3ccccc3)n2)cc1	–	74.6%	Activity (HCT-116 [2]): inactive
Clc1ccc(Nc2nc(Nc3ccccc3)nc(N3CCOCC3)n2)cc1	51.7%	87.1%	IC50 (HT-29 [1]): 37 µM
Cc1ccc(CNc2nc(Nc3ccccc3)nc(N3CCOCC3)n2)cc1	15.7%	75.3%	–
c1ccc(Nc2nc(N3CCOCC3)nc(N3CCOCC3)n2)cc1	44.9%	80.5%	–
Brc1ccc(Nc2nc(Nc3ccccc3)nc(N3CCOCC3)n2)cc1	77.7%	89.7%	IC50 (HT-29 [1]): 25 µM
Fc1ccc(Nc2nc(NCc3ccccc3)nc(N3CCOCC3)n2)cc1	10.1%	87.1%	–
COc1ccc(Nc2nc(N3CCOCC3)nc(N3CCOCC3)n2)cc1	6.9%	74.2%	–

From ChEMBL document CHEMBL1146333, “Synthesis and antitumor evaluation of a novel series of triaminotriazine derivatives” (Bioorg Med Chem, 2007)
